Test results reported in ChEMBL document CHEMBL4257576, “4-Iminooxazolidin-2-one as a Bioisostere of the Cyanohydrin Moiety: Inhibitors of Enterovirus 71 3C Protease” (J Med Chem, 2018).
Calls of active or inactive are those of the source. No cut-off for these calls is given here.

Experiments:
Genome polyprotein = Genome polyprotein (Enterovirus A71, UniProt A0A1D8D5K2); experiment: Inhibition of EV71 3C protease expressed in Escherichia coli BL21(DE3) using NMA-IEALFQGPPK(DNP)FR as substrate preincubated for 0.5 hrs followed by substrate addition by fluorescence assay
Chain of Genome polyprotein (A0A1D8D5K2 whole entry): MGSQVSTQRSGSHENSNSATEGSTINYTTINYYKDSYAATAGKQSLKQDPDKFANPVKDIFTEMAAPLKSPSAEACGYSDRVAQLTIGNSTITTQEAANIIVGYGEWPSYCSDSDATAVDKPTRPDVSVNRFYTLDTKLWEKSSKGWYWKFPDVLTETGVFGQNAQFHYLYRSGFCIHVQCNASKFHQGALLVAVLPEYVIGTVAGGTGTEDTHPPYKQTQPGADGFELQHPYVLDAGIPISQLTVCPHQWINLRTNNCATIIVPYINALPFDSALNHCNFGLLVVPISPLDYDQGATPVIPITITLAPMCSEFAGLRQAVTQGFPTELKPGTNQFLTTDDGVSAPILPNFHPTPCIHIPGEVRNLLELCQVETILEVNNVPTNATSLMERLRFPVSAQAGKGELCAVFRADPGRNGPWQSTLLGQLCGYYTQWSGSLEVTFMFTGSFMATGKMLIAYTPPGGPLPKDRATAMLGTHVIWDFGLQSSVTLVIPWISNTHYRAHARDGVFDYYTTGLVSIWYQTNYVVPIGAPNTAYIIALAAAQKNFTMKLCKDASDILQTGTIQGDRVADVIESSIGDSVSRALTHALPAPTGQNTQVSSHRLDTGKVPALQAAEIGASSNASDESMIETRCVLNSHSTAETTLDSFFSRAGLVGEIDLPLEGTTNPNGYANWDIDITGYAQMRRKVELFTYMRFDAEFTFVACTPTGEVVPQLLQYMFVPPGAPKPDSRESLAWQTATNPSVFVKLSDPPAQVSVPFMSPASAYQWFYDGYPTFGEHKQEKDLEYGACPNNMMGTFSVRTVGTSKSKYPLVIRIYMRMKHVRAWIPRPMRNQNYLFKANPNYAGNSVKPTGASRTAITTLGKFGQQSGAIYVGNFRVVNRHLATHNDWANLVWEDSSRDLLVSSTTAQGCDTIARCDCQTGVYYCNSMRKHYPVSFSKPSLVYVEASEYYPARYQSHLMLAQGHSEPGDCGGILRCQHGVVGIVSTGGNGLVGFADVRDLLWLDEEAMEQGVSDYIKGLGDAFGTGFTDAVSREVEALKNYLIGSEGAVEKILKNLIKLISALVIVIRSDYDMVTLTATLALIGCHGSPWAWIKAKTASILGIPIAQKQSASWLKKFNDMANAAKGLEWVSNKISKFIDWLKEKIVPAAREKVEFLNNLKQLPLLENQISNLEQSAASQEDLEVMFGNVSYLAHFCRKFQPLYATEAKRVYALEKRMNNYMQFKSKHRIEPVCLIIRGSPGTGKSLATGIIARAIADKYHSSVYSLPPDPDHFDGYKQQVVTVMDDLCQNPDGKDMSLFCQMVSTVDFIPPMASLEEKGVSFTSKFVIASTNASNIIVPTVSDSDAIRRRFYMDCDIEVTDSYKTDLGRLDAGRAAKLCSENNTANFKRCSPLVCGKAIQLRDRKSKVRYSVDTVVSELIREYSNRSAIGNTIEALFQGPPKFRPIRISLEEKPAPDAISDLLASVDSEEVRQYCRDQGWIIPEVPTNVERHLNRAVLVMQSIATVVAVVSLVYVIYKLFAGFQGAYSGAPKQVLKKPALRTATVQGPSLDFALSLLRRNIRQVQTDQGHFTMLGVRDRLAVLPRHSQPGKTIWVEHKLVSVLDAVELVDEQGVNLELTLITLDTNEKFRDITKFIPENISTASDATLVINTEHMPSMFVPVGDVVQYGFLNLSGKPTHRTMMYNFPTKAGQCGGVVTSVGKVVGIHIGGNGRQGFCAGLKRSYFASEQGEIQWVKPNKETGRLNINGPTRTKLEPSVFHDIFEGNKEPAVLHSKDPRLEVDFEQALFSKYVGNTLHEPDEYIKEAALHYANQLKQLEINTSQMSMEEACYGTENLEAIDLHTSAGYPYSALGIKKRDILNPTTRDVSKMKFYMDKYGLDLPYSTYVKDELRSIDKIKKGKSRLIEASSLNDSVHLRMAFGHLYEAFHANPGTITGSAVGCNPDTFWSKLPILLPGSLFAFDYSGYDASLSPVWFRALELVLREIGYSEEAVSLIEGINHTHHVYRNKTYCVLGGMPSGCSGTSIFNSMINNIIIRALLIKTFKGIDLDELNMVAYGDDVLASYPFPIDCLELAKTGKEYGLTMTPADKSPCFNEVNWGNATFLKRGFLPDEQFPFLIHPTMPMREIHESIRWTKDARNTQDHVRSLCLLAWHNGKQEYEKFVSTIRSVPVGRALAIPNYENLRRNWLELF
How it was run: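 Values reported as Ki (µM), each the mean of three independent experiments with SEM (n=3).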

[1] = Cytotoxicity in human RD cells assessed as reduction in cell viability incubated for 24 hrs by WST1 assay; type: cell-based
How it was run: (§1)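 Values (EC50, CC50) are the average of three independent experiments, with SEM (n = 3).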

Enterovirus A71 = experiment: Antiviral activity against Enterovirus A71 infected in human RD cells receiving pEV71-Luc subgenomic replicon stocks from HEK-293T cells; type: functional, organism-based; conditions: Enterovirus A; how it was run: as §1
[2] = Half life in human liver microsomes at 1 mg/ml in presence of NADPH regenerating system by HPLC analysis; type: ADME, microsome
How it was run: (§2)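 Human and mouse liver microsomes at 1.0 mg/mL. Compound disappearance was tracked over time to give half-life and intrinsic clearance (Clint, µL/min/mg). Data are the mean of triplicates with SD (n = 3).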

[3] = Half life in human plasma by HPLC analysis; type: ADME, cell-free
How it was run: (§3)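 Compound was incubated in human or mouse plasma and its remaining level followed over time to obtain t1/2. Each point is n = 3 with standard deviation bars.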

[4] = Half life in ICR (CD-1) mouse plasma by HPLC analysis; type: ADME, cell-free; how it was run: as §3
[5] = Drug metabolism in PBS buffer at pH 7.4; type: physicochemical
[6] = Retention time of compound in ICR (CD-1) mouse plasma by UPLC/Q-TOF-MS analysis; type: ADME, cell-free
How it was run: (§4)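 Compound was incubated with mouse plasma for 60 min. LC/MS followed loss of the parent peak and appearance of a product peak by retention time, and the product was characterized by tandem MS.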

[7] = Drug metabolism in ICR (CD-1) mouse plasma by UPLC/Q-TOF-MS analysis; type: ADME, cell-free; how it was run: as §4
[8] = Tmax in ICR (CD-1) mouse at 20 mg/kg, iv administered as single dose by LC-MS analysis; type: ADME, organism-based; conditions: in vivo
How it was run: (§5)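 Male mice got a single 20 mg/kg dose, either IV or oral (PO), with separate groups for each route. Plasma concentration–time profiles were followed, and parameters were taken from mean ± SD curves (n = 3).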

[9] = Half life in ICR (CD-1) mouse at 20 mg/kg, po administered as single dose by LC-MS analysis; type: ADME, organism-based; conditions: in vivo; how it was run: as §5
[10] = Half life in ICR (CD-1) mouse at 20 mg/kg, iv administered as single dose by LC-MS analysis; type: ADME, organism-based; conditions: in vivo; how it was run: as §5
[11] = Intrinsic clearance in human liver microsomes at 1 mg/ml in presence of NADPH regenerating system by HPLC analysis; type: ADME, microsome; conditions: read-out: CLH; how it was run: as §2
Mus musculus [12] = experiment: AUC (0 to t) in ICR (CD-1) mouse at 20 mg/kg, po administered as single dose by LC-MS analysis; type: ADME, organism-based; conditions: in vivo; how it was run: as §5
Mus musculus [13] = experiment: Cmax in ICR (CD-1) mouse at 20 mg/kg, iv administered as single dose by LC-MS analysis; type: ADME, organism-based; design: dose 20 mg/kg, route intravenous; conditions: in vivo; how it was run: as §5
Mus musculus [14] = experiment: Cmax in ICR (CD-1) mouse at 20 mg/kg, po administered as single dose by LC-MS analysis; type: ADME, organism-based; design: dose 20 mg/kg, route oral; conditions: in vivo; how it was run: as §5
[15] = Half life in mouse liver microsomes at 1 mg/ml in presence of NADPH regenerating system by HPLC analysis; type: ADME, microsome; how it was run: as §2
[16] = Intrinsic clearance in mouse liver microsomes at 1 mg/ml in presence of NADPH regenerating system by HPLC analysis; type: ADME, microsome; conditions: read-out: CLH; how it was run: as §2
[17] = Tmax in ICR (CD-1) mouse at 20 mg/kg, po administered as single dose by LC-MS analysis; type: ADME, organism-based; conditions: in vivo; how it was run: as §5
[18] = biological target: Genome polyprotein (Enterovirus A71) (UniProt A0A1D8D5K2); experiment: Covalent binding affinity to EV71 3C protease expressed in Escherichia coli BL21(DE3) at 2 mg/ml incubated for 2 to 3 hrs and measured after trypsin digestion by LC-MS/MS analysis
Chain of Genome polyprotein (Enterovirus A71) (A0A1D8D5K2 as listed by the source): as the sequence (A0A1D8D5K2 whole entry) above

Mus musculus [19] = experiment: AUC (0 to t) in ICR (CD-1) mouse at 20 mg/kg, iv administered as single dose by LC-MS analysis; type: ADME, organism-based; conditions: in vivo; how it was run: as §5

SMILES	Ki (Genome polyprotein) [nM]	CC50 at 24 h [1] [nM]	EC50 (Enterovirus A71) [nM]	also measured
CCN1C(=N)[C@H]([C@H](C[C@@H]2CCCNC2=O)NC(=O)[C@H](Cc2ccc(F)cc2)NC(=O)c2cc(C)on2)OC1=O	3530	> 100000	17200	–
CCCCNC(=O)O[C@@H](C#N)[C@H](C[C@@H]1CCCNC1=O)NC(=O)[C@H](Cc1ccc(F)cc1)NC(=O)c1cc(C)on1	450	> 100000	690	–
CC(=O)O[C@@H](C#N)[C@H](C[C@@H]1CCCNC1=O)NC(=O)[C@H](Cc1ccc(F)cc1)NC(=O)c1cc(C)on1	64	> 100000	67	half-life [2]: 64 min; half-life [3]: 50 min; half-life [4]: 42 min
Cc1cc(C(=O)N[C@@H](Cc2ccc(F)cc2)C(=O)N[C@@H](C[C@@H]2CCCNC2=O)[C@H](C#N)OC(=O)NC(C)C)no1	36	> 100000	650	Drug metabolism [5]: Metabolite_Detected; Retention_time [6]: 6.41 min; half-life [4]: 31 min; Drug metabolism [7]: Metabolite_Detected
CCCCNC(=O)O[C@H](C#N)[C@H](C[C@@H]1CCCNC1=O)NC(=O)[C@H](Cc1ccc(F)cc1)NC(=O)c1cc(C)on1	4780	> 100000	8460	–
Cc1cc(C(=O)N[C@@H](Cc2ccc(F)cc2)C(=O)N[C@@H](C[C@@H]2CCCNC2=O)[C@H](C#N)OC(=O)Nc2ccccc2)no1	–	> 100000	13200	–
CCCN1C(=N)[C@@H]([C@H](C[C@@H]2CCCNC2=O)NC(=O)[C@H](Cc2ccc(F)cc2)NC(=O)c2cc(C)on2)OC1=O	83	> 100000	210	Tmax [8]: 5 min; half-life [2]: 40 min; half-life [9]: 60 min; half-life [10]: 51 min; microsomal CLint [11]: 17 µL/min/mg; AUCt (Mus musculus [12]): 7.9 mg·min/mL; half-life [3]: > 120 min; Cmax (Mus musculus [13]): 8200 ng/mL; half-life [4]: > 120 min; Cmax (Mus musculus [14]): 150 ng/mL; half-life [15]: 35 min; microsomal CLint [16]: 20 µL/min/mg; Tmax [17]: 15 min; Activity [18]: inactive; AUCt (Mus musculus [19]): 2340 ng·h/mL
Cc1cc(C(=O)N[C@@H](Cc2ccc(F)cc2)C(=O)N[C@@H](C[C@@H]2CCCNC2=O)[C@@H]2OC(=O)N(C(C)C)C2=N)no1	61	> 100000	510	–
Cc1cc(C(=O)N[C@@H](Cc2ccc(F)cc2)C(=O)N[C@@H](C[C@@H]2CCCNC2=O)[C@H](C#N)OC(=O)C(C)C)no1	240	> 100000	2610	–
CCCNC(=O)O[C@@H](C#N)[C@H](C[C@@H]1CCCNC1=O)NC(=O)[C@H](Cc1ccc(F)cc1)NC(=O)c1cc(C)on1	85	> 100000	160	Drug metabolism [5]: Metabolite_Detected; half-life [4]: 12 min; Drug metabolism [7]: Metabolite_Detected
CCNC(=O)O[C@H](C#N)[C@H](C[C@@H]1CCCNC1=O)NC(=O)[C@H](Cc1ccc(F)cc1)NC(=O)c1cc(C)on1	190	> 100000	3580	–
Cc1cc(C(=O)N[C@@H](Cc2ccc(F)cc2)C(=O)N[C@@H](C[C@@H]2CCCNC2=O)[C@@H]2OC(=O)N(C)C2=N)no1	210	> 100000	1030	–
Cc1cc(C(=O)N[C@@H](Cc2ccc(F)cc2)C(=O)N[C@@H](C[C@@H]2CCCNC2=O)[C@H](C#N)OC(=O)N(C)C)no1	–	> 100000	70400	–
CCCNC(=O)O[C@H](C#N)[C@H](C[C@@H]1CCCNC1=O)NC(=O)[C@H](Cc1ccc(F)cc1)NC(=O)c1cc(C)on1	183	> 100000	2210	–
Cc1cc(C(=O)N[C@@H](Cc2ccc(F)cc2)C(=O)N[C@@H](C[C@@H]2CCCNC2=O)[C@H]2OC(=O)N(C(C)C)C2=N)no1	33	> 100000	100	half-life [2]: 76 min; microsomal CLint [11]: 9 µL/min/mg; half-life [3]: > 120 min; half-life [4]: > 120 min; half-life [15]: 74 min; microsomal CLint [16]: 9 µL/min/mg
Cc1cc(C(=O)N[C@@H](Cc2ccc(F)cc2)C(=O)N[C@@H](C[C@@H]2CCCNC2=O)[C@@H](O)C#N)no1	4	> 100000	88	half-life [2]: 8 min; microsomal CLint [11]: 87 µL/min/mg; half-life [3]: 11 min; half-life [4]: 7 min; half-life [15]: 6 min; microsomal CLint [16]: 116 µL/min/mg; Activity [18]: inactive

SMILES	Ki (Genome polyprotein) [nM]	CC50 at 24 h [1] [nM]	EC50 (Enterovirus A71) [nM]	also measured
CNC(=O)O[C@H](C#N)[C@H](C[C@@H]1CCCNC1=O)NC(=O)[C@H](Cc1ccc(F)cc1)NC(=O)c1cc(C)on1	46	> 100000	1000	–
CCCN1C(=N)[C@H]([C@H](C[C@@H]2CCCNC2=O)NC(=O)[C@H](Cc2ccc(F)cc2)NC(=O)c2cc(C)on2)OC1=O	2600	> 100000	12700	–
Cc1cc(C(=O)N[C@@H](Cc2ccc(F)cc2)C(=O)N[C@@H](C[C@@H]2CCCNC2=O)[C@H]2OC(=O)N(C3CC3)C2=N)no1	1710	> 100000	8810	–
Cc1cc(C(=O)N[C@@H](Cc2ccc(F)cc2)C(=O)N[C@@H](C[C@@H]2CCCNC2=O)[C@H]2OC(=O)N(C)C2=N)no1	280	> 100000	3970	–
CCCCN1C(=N)[C@@H]([C@H](C[C@@H]2CCCNC2=O)NC(=O)[C@H](Cc2ccc(F)cc2)NC(=O)c2cc(C)on2)OC1=O	2540	> 100000	12700	–
Cc1cc(C(=O)N[C@@H](Cc2ccc(F)cc2)C(=O)N[C@@H](C[C@@H]2CCCNC2=O)[C@@H](C#N)OC(=O)NC2CC2)no1	6210	> 100000	12800	–
CNC(=O)O[C@@H](C#N)[C@H](C[C@@H]1CCCNC1=O)NC(=O)[C@H](Cc1ccc(F)cc1)NC(=O)c1cc(C)on1	71	> 100000	620	–
CCOC(=O)/C=C/[C@H](C[C@@H]1CCNC1=O)NC(=O)[C@@H](CC(=O)[C@@H](NC(=O)c1cc(C)on1)C(C)C)Cc1ccc(F)cc1	–	–	–	Activity [18]: Active
Cc1cc(C(=O)N[C@@H](Cc2ccc(F)cc2)C(=O)N[C@@H](C[C@@H]2CCCNC2=O)[C@@H](C#N)OC(=O)NC(C)C)no1	93	> 100000	1730	–
Cc1cc(C(=O)N[C@@H](Cc2ccc(F)cc2)C(=O)N[C@@H](C[C@@H]2CCCNC2=O)[C@H](C#N)OC(=O)C2CC2)no1	560	> 100000	4930	–
Cc1cc(C(=O)N[C@@H](Cc2ccc(F)cc2)C(=O)N[C@@H](C[C@@H]2CCCNC2=O)[C@H](C#N)OC(=O)NC2CC2)no1	1280	> 100000	5110	–
Cc1cc(C(=O)N[C@@H](Cc2ccc(F)cc2)C(=O)N[C@@H](C[C@@H]2CCCNC2=O)[C@H](C#N)OC(=O)N2CCOCC2)no1	–	> 100000	> 100000	Drug metabolism [5]: Metabolite_Notdetected; half-life [4]: > 120 min
CCN(C)C(=O)O[C@@H](C#N)[C@H](C[C@@H]1CCCNC1=O)NC(=O)[C@H](Cc1ccc(F)cc1)NC(=O)c1cc(C)on1	–	> 100000	> 100000	Drug metabolism [5]: Metabolite_Notdetected; half-life [4]: > 120 min
CCNC(=O)O[C@@H](C#N)[C@H](C[C@@H]1CCCNC1=O)NC(=O)[C@H](Cc1ccc(F)cc1)NC(=O)c1cc(C)on1	51	> 100000	750	–
CCN1C(=N)[C@@H]([C@H](C[C@@H]2CCCNC2=O)NC(=O)[C@H](Cc2ccc(F)cc2)NC(=O)c2cc(C)on2)OC1=O	220	> 100000	4370	–
